Results: ChEMBL document CHEMBL4346672, “Antimicrobial and KPC/AmpC inhibitory activity of functionalized benzosiloxaboroles” (Eur J Med Chem, 2019)
In brackets after ≈: the same amount, converted by molar mass. Activity calls are given as the source filed them. The rule behind the calls is not given here.

Assays:
Pseudomonas aeruginosa [1] = experiment: Antibacterial activity against Pseudomonas aeruginosa ATCC 27853 measured after 18 hrs by CLSI broth dilution method; assay type: functional; conditions: ATCC 27853, 18 h
Method in brief: (§1)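 Broth MIC in Mueller-Hinton II broth following CLSI, compounds dissolved in DMSO. Strains subcultured twice on tryptic soy agar before testing. Growth read after 35 °C, 18 h.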

Serratia marcescens = experiment: Antibacterial activity against Serratia marcescens ATCC 13880 measured after 18 hrs by CLSI broth dilution method; assay type: functional; conditions: ATCC 13880, 18 h; method in brief: as §1
Staphylococcus aureus [2] = experiment: Antibacterial activity against Staphylococcus aureus ATCC 6538P measured after 18 hrs by CLSI broth dilution method; assay type: functional; method in brief: as §1
[3] = system: Staphylococcus epidermidis; experiment: Antibacterial activity against Staphylococcus epidermidis ATCC 12228 measured after 18 hrs by CLSI broth dilution method; assay type: functional; conditions: ATCC 12228, 18 h; method in brief: as §1
Enterococcus faecalis [4] = experiment: Antibacterial activity against Enterococcus faecalis ATCC 29212 measured after 18 hrs by CLSI broth dilution method; assay type: functional; conditions: ATCC 29212, 18 h; method in brief: as §1
Enterococcus faecium [5] = experiment: Antibacterial activity against Enterococcus faecium ATCC 6057 measured after 18 hrs by CLSI broth dilution method; assay type: functional; conditions: ATCC 6057, 18 h; method in brief: as §1
Staphylococcus aureus [6] = experiment: Bactericidal activity against Staphylococcus aureus ATCC 6538P measured after 18 hrs by CLSI broth dilution method; assay type: functional
Method in brief: (§2)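 Strains stored at -80 °C and subcultured twice on tryptic soy agar before testing. Compounds dissolved in DMSO. […] MBC then determined per CLSI recommendations.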

[7] = system: Staphylococcus epidermidis; experiment: Bactericidal activity against Staphylococcus epidermidis ATCC 12228 measured after 18 hrs by CLSI broth dilution method; assay type: functional; conditions: ATCC 12228, 18 h; method in brief: as §2
Enterococcus faecalis [8] = experiment: Bactericidal activity against Enterococcus faecalis ATCC 29212 measured after 18 hrs by CLSI broth dilution method; assay type: functional; conditions: ATCC 29212, 18 h; method in brief: as §2
Enterococcus faecium [9] = experiment: Bactericidal activity against Enterococcus faecium ATCC 6057 measured after 18 hrs by CLSI broth dilution method; assay type: functional; conditions: ATCC 6057, 18 h; method in brief: as §2
Escherichia coli [10] = experiment: Antibacterial activity against Escherichia coli ATCC 25922 measured after 18 hrs by CLSI broth dilution method; assay type: functional; conditions: ATCC 25922, 18 h; method in brief: as §1
Klebsiella pneumoniae [11] = experiment: Antibacterial activity against Klebsiella pneumoniae ATCC 13883 measured after 18 hrs by CLSI broth dilution method; assay type: functional; conditions: ATCC 13883, 18 h; method in brief: as §1
Proteus mirabilis [12] = experiment: Antibacterial activity against Proteus mirabilis ATCC 12453 measured after 18 hrs by CLSI broth dilution method; assay type: functional; conditions: ATCC 12453, 18 h; method in brief: as §1
Enterobacter cloacae [13] = experiment: Antibacterial activity against Enterobacter cloacae DSM 6234 measured after 18 hrs by CLSI broth dilution method; assay type: functional; conditions: DSM 6234, 18 h; method in brief: as §1
[14] = system: Bordetella bronchiseptica; experiment: Antibacterial activity against Bordetella bronchiseptica ATCC 4617 measured after 18 hrs by CLSI broth dilution method; assay type: functional; conditions: ATCC 4617, 18 h; method in brief: as §1
Acinetobacter baumannii [15] = experiment: Antibacterial activity against Acinetobacter baumannii ATCC 19606 measured after 18 hrs by CLSI broth dilution method; assay type: functional; conditions: ATCC 19606, 18 h; method in brief: as §1
[16] = system: Stenotrophomonas maltophilia; experiment: Antibacterial activity against Stenotrophomonas maltophilia ATCC 13637 measured after 18 hrs by CLSI broth dilution method; assay type: functional; conditions: ATCC 13637, 18 h; method in brief: as §1
Burkholderia cepacia [17] = experiment: Antibacterial activity against Burkholderia cepacia ATCC 25416 measured after 18 hrs by CLSI broth dilution method; assay type: functional; conditions: ATCC 25416, 18 h; method in brief: as §1
Burkholderia cepacia [18] = experiment: Bactericidal activity against Burkholderia cepacia ATCC 25416 measured after 18 hrs by CLSI broth dilution method; assay type: functional; conditions: ATCC 25416, 18 h; method in brief: as §2
[19] = system: Bordetella bronchiseptica; experiment: Bactericidal activity against Bordetella bronchiseptica ATCC 4617 measured after 18 hrs by CLSI broth dilution method; assay type: functional; conditions: ATCC 4617, 18 h; method in brief: as §2
Escherichia coli [20] = experiment: Antibacterial activity against Escherichia coli ATCC 25922 assessed as diameter of zone inhibition measured after 18 hrs by CLSI disc diffusion method; assay type: functional
Method in brief: (§3)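 Disc diffusion on Mueller-Hinton II agar. Compounds dissolved in DMSO. Strains stored at -80 °C and subcultured twice on tryptic soy agar before testing. Inhibition zones read after 35 °C, 18 h.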

Proteus mirabilis [21] = experiment: Antibacterial activity against Proteus mirabilis ATCC 12453 assessed as diameter of zone inhibition measured after 18 hrs by CLSI disc diffusion method; assay type: functional; method in brief: as §3
Enterobacter cloacae [22] = experiment: Antibacterial activity against Enterobacter cloacae DSM 6234 assessed as diameter of zone inhibition measured after 18 hrs by CLSI disc diffusion method; assay type: functional; method in brief: as §3
Pseudomonas aeruginosa [23] = experiment: Antibacterial activity against Pseudomonas aeruginosa ATCC 27853 assessed as diameter of zone inhibition measured after 18 hrs by CLSI disc diffusion method; assay type: functional, organism-based; method in brief: as §3
Acinetobacter baumannii [24] = experiment: Antibacterial activity against Acinetobacter baumannii ATCC 19606 assessed as diameter of zone inhibition measured after 18 hrs by CLSI disc diffusion method; assay type: functional; method in brief: as §3
[25] = system: Stenotrophomonas maltophilia; experiment: Antibacterial activity against Stenotrophomonas maltophilia ATCC 13637 assessed as diameter of zone inhibition measured after 18 hrs by CLSI disc diffusion method; assay type: functional; method in brief: as §3
Burkholderia cepacia [26] = experiment: Antibacterial activity against Burkholderia cepacia ATCC 25416 assessed as diameter of zone inhibition measured after 18 hrs by CLSI disc diffusion method; assay type: functional; method in brief: as §3
[27] = system: Bordetella bronchiseptica; experiment: Antibacterial activity against Bordetella bronchiseptica ATCC 4617 assessed as diameter of zone inhibition measured after 18 hrs by CLSI disc diffusion method; assay type: functional; method in brief: as §3
Escherichia coli [28] = experiment: microbe, parasite or virus in culture; conditions: ATCC 25922, 18 h
Klebsiella pneumoniae [29] = experiment: microbe, parasite or virus in culture; conditions: ATCC 13883, 18 h
Enterobacter cloacae [30] = experiment: microbe, parasite or virus in culture; conditions: DSM 6234, 18 h
Acinetobacter baumannii [31] = experiment: microbe, parasite or virus in culture; conditions: ATCC 19606, 18 h
Staphylococcus aureus [32] = experiment: microbe, parasite or virus in culture; conditions: ATCC 6538P, 18 h, read-out: DIZ
[33] = system: Staphylococcus epidermidis; experiment: microbe, parasite or virus in culture; conditions: ATCC 12228, 18 h, read-out: DIZ
Bacillus subtilis = experiment: microbe, parasite or virus in culture; conditions: ATCC 6633, 18 h, read-out: DIZ

**Q.** `O=C1CN(/N=C/c2ccc([N+](=O)[O-])o2)C(=O)N1` [NITROFURANTOIN] was tested. Which MIC (Pseudomonas aeruginosa [1]) did it give?
**A.** Its MIC is > 128 µg/mL.

**Q.** And the MIC (Serratia marcescens)?
**A.** Its MIC is 128 µg/mL (≈ 537 µM).

**Q.** What about the MIC (Staphylococcus aureus [2]) of the same molecule?
**A.** The MIC was 8 µg/mL (≈ 33.6 µM).

**Q.** What about the MIC [3] of the same molecule?
**A.** Its MIC is 4 µg/mL (≈ 16.8 µM).

**Q.** And the MIC (Enterococcus faecalis [4])?
**A.** Its MIC is 8 µg/mL (≈ 33.6 µM).

**Q.** And the MIC (Enterococcus faecium [5])?
**A.** The MIC was 8 µg/mL (≈ 33.6 µM).

**Q.** And the MBC (Staphylococcus aureus [6])?
**A.** The MBC was 16 µg/mL (≈ 67.2 µM).

**Q.** What about the MBC [7] of the same molecule?
**A.** Its MBC is 8 µg/mL (≈ 33.6 µM).

**Q.** And the MBC (Enterococcus faecalis [8])?
**A.** The MBC was 128 µg/mL (≈ 537 µM).

**Q.** And the MBC (Enterococcus faecium [9])?
**A.** Its MBC is > 128 µg/mL.

**Q.** What about the MIC (Escherichia coli [10]) of the same molecule?
**A.** The MIC was 8 µg/mL (≈ 33.6 µM).

**Q.** What about the MIC (Klebsiella pneumoniae [11]) of the same molecule?
**A.** The MIC was 32 µg/mL (≈ 134 µM).

**Q.** And the MIC (Proteus mirabilis [12])?
**A.** The MIC was 128 µg/mL (≈ 537 µM).

**Q.** What about the MIC (Enterobacter cloacae [13]) of the same molecule?
**A.** Its MIC is 32 µg/mL (≈ 134 µM).

**Q.** And the MIC [14]?
**A.** The MIC was 64 µg/mL (≈ 269 µM).

**Q.** What about the MIC (Acinetobacter baumannii [15]) of the same molecule?
**A.** Its MIC is 64 µg/mL (≈ 269 µM).

**Q.** What about the MIC [16] of the same molecule?
**A.** Its MIC is 128 µg/mL (≈ 537 µM).

**Q.** What about the MIC (Burkholderia cepacia [17]) of the same molecule?
**A.** The MIC was 32 µg/mL (≈ 134 µM).

**Q.** And the MBC (Burkholderia cepacia [18])?
**A.** Its MBC is 32 µg/mL (≈ 134 µM).

**Q.** What about the MBC [19] of the same molecule?
**A.** Its MBC is 128 µg/mL (≈ 537 µM).

**Q.** What about the “diameter of the inhibition zone (DIZ)” value (Escherichia coli [20]) of the same molecule?
**A.** The value was 24 mm.

**Q.** What about the “diameter of the inhibition zone (DIZ)” value (Proteus mirabilis [21]) of the same molecule?
**A.** Its value is 9 mm.

**Q.** And the “diameter of the inhibition zone (DIZ)” value (Enterobacter cloacae [22])?
**A.** The value was 17 mm.

**Q.** And the “diameter of the inhibition zone (DIZ)” value (Pseudomonas aeruginosa [23])?
**A.** Its value is “inactive”.

**Q.** And the “diameter of the inhibition zone (DIZ)” value (Acinetobacter baumannii [24])?
**A.** The value was 9 mm.

**Q.** What about the “diameter of the inhibition zone (DIZ)” value [25] of the same molecule?
**A.** Its value is “inactive”.

**Q.** And the “diameter of the inhibition zone (DIZ)” value (Burkholderia cepacia [26])?
**A.** Its value is 12 mm.

**Q.** And the “diameter of the inhibition zone (DIZ)” value [27]?
**A.** The value was “inactive”.

**Q.** What about the MBC (Escherichia coli [28]) of the same molecule?
**A.** Its MBC is 8 µg/mL (≈ 33.6 µM).

**Q.** What about the MBC (Klebsiella pneumoniae [29]) of the same molecule?
**A.** Its MBC is 32 µg/mL (≈ 134 µM).

**Q.** What about the MBC (Enterobacter cloacae [30]) of the same molecule?
**A.** Its MBC is 32 µg/mL (≈ 134 µM).

**Q.** What about the MBC (Acinetobacter baumannii [31]) of the same molecule?
**A.** Its MBC is 128 µg/mL (≈ 537 µM).

**Q.** And the zone of inhibition at 300 µg/disc (Staphylococcus aureus [32])?
**A.** The zone of inhibition at 300 µg/disc was 24 mm.

**Q.** What about the zone of inhibition at 300 µg/disc [33] of the same molecule?
**A.** The zone of inhibition at 300 µg/disc was 31 mm.

**Q.** What about the zone of inhibition at 300 µg/disc (Bacillus subtilis) of the same molecule?
**A.** The zone of inhibition at 300 µg/disc was 30 mm.
